Activity calls are given as the source filed them. The rule behind the calls is not given here.
Assays:
[1] = AUC (0 to 24 hrs) in Sprague-Dawley rat at 10 mg/kg/day, po; format: ADME, organism-based; design: dose 10 mg/kg/day, time < 24 hr, route oral; conditions: plasma
[2] = test system: Mus musculus; assay: Inhibition of FLT3-ITD mutant in human MV4-11 cells xenografted in NOD-SCID mouse assessed as inhibition of STAT5 phosphorylation at 10 mg/kg/day, po after 3 days by immunostaining method relative to vehicle-treated control; format: functional, organism-based
In short: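 Mice (NOD-SCID) bearing sc MV4-11 tumors given 10 mg/kg/d by oral gavage. Tumors removed after 2–4 days and formalin-fixed. Sections immunostained for Ki67 (proliferation) or p-STAT5, or TUNEL-stained (apoptosis). Imaged by light microscopy and compared with vehicle group.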

[3] = target: T1, Receptor-type tyrosine-protein kinase FLT3 (Homo sapiens, UniProt P36888); assay: Inhibition of FLT3 in human MV4-11 cells assessed as inhibition of STAT5 phosphorylation after 20 hrs by Western blotting analysis; format: cell-based
T1 sequence (P36888 whole entry): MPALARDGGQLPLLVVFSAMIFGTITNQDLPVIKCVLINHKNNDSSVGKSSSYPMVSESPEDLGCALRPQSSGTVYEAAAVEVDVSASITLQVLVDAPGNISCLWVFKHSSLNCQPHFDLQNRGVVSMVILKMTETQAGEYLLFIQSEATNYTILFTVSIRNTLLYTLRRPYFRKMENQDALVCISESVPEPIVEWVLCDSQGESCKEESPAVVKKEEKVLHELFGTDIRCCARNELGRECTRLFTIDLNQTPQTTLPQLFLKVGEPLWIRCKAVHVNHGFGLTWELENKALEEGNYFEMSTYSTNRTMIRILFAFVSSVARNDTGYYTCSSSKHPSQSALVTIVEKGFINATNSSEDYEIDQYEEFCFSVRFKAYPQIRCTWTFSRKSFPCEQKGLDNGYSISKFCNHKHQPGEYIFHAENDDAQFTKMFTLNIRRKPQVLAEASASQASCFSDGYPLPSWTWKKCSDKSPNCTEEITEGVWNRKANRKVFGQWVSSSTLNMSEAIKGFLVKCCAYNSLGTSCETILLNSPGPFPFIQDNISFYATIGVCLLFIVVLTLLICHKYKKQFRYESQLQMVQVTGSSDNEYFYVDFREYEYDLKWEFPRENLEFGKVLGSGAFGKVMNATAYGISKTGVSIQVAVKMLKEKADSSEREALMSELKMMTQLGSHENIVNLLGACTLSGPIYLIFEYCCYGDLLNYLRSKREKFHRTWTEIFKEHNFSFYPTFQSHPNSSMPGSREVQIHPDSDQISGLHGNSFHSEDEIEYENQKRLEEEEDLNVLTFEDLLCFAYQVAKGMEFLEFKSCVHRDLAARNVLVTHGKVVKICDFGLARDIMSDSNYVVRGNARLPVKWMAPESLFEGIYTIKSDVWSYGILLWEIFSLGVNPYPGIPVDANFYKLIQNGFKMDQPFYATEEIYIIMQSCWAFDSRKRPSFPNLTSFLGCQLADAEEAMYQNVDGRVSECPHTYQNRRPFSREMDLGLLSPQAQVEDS

[4] = target: T1, Receptor-type tyrosine-protein kinase FLT3; assay: Inhibition of FLT3 phosphorylation in human MV4-11 cells after 20 hrs by Western blotting analysis; format: cell-based
[5] = test system: MV4-11; assay: Antitumor activity against human MV4-11 cells xenografted in mouse at 5 mg/kg/day, po after 18 days; format: functional, organism-based
In short: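 MV4-11 sc xenograft mice dosed daily by mouth once tumors reached about 400 mm³, three mice per group; tumor volume followed.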

[6] = test system: MV4-11; assay: Induction of apoptosis in human MV4-11 cells assessed as early apoptotic cells at 0.003 uM after 24 hrs by annexin V-FITC/propidium iodide staining-based FACS flow cytometric analysis (reference value: 1.61%); format: functional
[7] = test system: MV4-11; assay: Induction of apoptosis in human MV4-11 cells assessed as early apoptotic cells at 0.001 uM after 24 hrs by annexin V-FITC/propidium iodide staining-based FACS flow cytometric analysis (reference value: 1.61%); format: functional
[8] = test system: MV4-11; assay: Induction of apoptosis in human MV4-11 cells assessed as late apoptotic cells at 0.03 uM after 24 hrs by annexin V-FITC/propidium iodide staining-based FACS flow cytometric analysis (reference value: 4.28%); format: functional
[9] = Cytotoxicity against human SK cells assessed as growth inhibition after 72 hrs by MTT assay
[10] = test system: SK-OV-3; assay: Cytotoxicity against human SKOV3 cells assessed as growth inhibition after 72 hrs by MTT assay; conditions: SK-OV-3, 72 h
[11] = test system: DU-145; assay: Cytotoxicity against human DU145 cells assessed as growth inhibition after 72 hrs by MTT assay; conditions: DU-145, 72 h
[12] = test system: U-266; assay: Cytotoxicity against human U266 cells assessed as growth inhibition after 72 hrs by MTT assay; conditions: U-266, 72 h
[13] = test system: U-937; assay: Cytotoxicity against human U937 cells assessed as growth inhibition after 72 hrs by MTT assay; conditions: U-937, 72 h
[14] = test system: SMMC-7721; assay: Cytotoxicity against human SMMC7721 cells assessed as growth inhibition after 72 hrs by MTT assay; conditions: SMMC-7721, 72 h
[15] = test system: MKN-45; assay: Cytotoxicity against human MKN45 cells assessed as growth inhibition after 72 hrs by MTT assay; conditions: MKN-45, 72 h
[16] = target: Serine/threonine-protein kinase PAK 4 (Homo sapiens, UniProt O96013); assay: Inhibition of PAK4 (unknown origin)
In short: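 Single selected panel of recombinant human protein kinases, screened in vitro. The value reported is the IC50 against each kinase.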

[17] = target: Serine/threonine-protein kinase Chk1 (Homo sapiens, UniProt O14757); assay: Inhibition of CHEK1 (unknown origin)
[18] = target: Cyclin-dependent kinase 2 (Homo sapiens, UniProt P24941); assay: Inhibition of CDK2 (unknown origin)
[19] = target: Aurora kinase B (Homo sapiens, UniProt Q96GD4); assay: Inhibition of aurora-B (unknown origin)
[20] = target: Serine/threonine-protein kinase pim-1 (Homo sapiens, UniProt P11309); assay: Inhibition of Pim-1 (unknown origin)
[21] = target: Platelet-derived growth factor receptor alpha (Homo sapiens, UniProt P16234); assay: Inhibition of PDGFRalpha (unknown origin)
[22] = target: RAF proto-oncogene serine/threonine-protein kinase (Homo sapiens, UniProt P04049); assay: Inhibition of c-RAF (unknown origin)
[23] = target: Receptor-type tyrosine-protein kinase FLT3 (Homo sapiens, UniProt P36888, ITD); assay: Binding affinity to FLT3-ITD mutant (unknown origin)
[24] = target: Vascular endothelial growth factor receptor 2 (Danio rerio, UniProt Q5GIT4); assay: Inhibition of VEGFR2 in transgenic zebrafish embryo assessed as inhibition of intersegmental vessels formation measured 33 hrs post fertilization by fluorescence microscopic analysis
In short: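 FLK-1:EGFP transgenic zebrafish embryos, 10 per well, exposed at 28.5 °C from 15 to 31 hpf to compound in fish water at 1.25, 2.5 or 5 μM (diluted from a 10 mmol/L DMSO stock); 0.3% DMSO as vehicle control. Embryos were imaged at 33 hpf, and ISVs above the yolk extension were scored for length. n = 11, mean ± SD, ANOVA.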

Chain of Platelet-derived growth factor receptor alpha (P16234 whole entry): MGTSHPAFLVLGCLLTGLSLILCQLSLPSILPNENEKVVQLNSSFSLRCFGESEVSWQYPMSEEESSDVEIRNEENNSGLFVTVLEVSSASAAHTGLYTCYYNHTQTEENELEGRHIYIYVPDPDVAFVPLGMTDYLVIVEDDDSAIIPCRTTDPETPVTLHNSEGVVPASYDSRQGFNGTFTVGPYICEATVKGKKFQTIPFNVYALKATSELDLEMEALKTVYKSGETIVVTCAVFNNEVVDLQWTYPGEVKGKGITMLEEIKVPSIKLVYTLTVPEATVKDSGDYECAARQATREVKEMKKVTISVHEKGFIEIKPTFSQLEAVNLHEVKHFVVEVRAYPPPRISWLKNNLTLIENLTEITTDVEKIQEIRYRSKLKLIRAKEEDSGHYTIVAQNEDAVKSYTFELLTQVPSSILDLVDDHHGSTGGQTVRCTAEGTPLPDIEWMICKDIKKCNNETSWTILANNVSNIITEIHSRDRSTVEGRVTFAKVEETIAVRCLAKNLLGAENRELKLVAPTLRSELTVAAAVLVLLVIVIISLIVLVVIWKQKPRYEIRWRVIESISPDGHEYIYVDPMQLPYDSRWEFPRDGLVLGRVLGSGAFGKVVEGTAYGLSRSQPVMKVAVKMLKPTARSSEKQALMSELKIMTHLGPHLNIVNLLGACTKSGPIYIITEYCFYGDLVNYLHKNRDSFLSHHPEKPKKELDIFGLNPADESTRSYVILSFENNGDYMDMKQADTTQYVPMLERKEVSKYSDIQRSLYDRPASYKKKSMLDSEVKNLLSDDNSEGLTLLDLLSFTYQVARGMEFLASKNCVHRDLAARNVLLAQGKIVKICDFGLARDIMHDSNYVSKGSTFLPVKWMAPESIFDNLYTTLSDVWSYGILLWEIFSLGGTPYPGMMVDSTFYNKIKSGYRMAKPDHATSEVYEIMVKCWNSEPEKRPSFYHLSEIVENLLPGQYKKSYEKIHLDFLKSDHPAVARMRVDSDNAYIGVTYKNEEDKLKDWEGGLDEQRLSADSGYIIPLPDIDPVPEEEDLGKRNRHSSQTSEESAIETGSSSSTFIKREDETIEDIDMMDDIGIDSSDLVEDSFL
Chain of Vascular endothelial growth factor receptor 2 (Q5GIT4 whole entry): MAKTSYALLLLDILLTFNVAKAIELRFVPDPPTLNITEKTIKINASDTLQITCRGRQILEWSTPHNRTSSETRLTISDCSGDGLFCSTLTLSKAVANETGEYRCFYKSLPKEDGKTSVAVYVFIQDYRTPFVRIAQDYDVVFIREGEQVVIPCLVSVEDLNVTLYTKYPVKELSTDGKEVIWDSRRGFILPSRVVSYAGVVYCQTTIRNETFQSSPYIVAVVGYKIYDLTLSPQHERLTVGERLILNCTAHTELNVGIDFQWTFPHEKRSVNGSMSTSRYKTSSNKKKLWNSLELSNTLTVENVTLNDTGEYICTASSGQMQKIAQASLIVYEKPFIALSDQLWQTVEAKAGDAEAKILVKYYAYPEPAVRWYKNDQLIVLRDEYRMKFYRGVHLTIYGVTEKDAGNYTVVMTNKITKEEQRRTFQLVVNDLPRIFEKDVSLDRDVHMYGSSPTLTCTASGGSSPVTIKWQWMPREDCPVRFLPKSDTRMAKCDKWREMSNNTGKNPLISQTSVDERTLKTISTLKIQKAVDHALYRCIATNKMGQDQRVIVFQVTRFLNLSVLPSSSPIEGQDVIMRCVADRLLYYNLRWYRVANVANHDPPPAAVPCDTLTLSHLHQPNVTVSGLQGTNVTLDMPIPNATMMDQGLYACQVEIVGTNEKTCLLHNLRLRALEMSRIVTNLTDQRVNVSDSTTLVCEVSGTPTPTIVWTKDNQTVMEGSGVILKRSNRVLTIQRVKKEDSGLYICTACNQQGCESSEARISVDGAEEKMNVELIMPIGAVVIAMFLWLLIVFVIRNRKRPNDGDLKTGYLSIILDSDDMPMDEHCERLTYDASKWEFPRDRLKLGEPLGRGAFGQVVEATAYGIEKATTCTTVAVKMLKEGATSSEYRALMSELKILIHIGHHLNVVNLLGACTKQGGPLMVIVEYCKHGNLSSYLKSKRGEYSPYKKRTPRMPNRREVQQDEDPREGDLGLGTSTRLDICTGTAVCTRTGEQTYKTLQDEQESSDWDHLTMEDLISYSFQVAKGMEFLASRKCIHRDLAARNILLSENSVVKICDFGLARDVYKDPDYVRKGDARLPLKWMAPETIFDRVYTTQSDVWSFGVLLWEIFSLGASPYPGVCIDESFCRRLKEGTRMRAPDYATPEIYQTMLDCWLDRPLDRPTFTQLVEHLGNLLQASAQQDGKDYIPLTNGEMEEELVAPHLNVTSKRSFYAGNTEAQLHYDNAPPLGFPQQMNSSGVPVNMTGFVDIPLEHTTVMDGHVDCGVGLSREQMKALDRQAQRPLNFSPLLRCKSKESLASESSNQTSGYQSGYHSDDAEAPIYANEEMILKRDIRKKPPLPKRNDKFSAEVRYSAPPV
Chain of Serine/threonine-protein kinase Chk1 (O14757 whole entry): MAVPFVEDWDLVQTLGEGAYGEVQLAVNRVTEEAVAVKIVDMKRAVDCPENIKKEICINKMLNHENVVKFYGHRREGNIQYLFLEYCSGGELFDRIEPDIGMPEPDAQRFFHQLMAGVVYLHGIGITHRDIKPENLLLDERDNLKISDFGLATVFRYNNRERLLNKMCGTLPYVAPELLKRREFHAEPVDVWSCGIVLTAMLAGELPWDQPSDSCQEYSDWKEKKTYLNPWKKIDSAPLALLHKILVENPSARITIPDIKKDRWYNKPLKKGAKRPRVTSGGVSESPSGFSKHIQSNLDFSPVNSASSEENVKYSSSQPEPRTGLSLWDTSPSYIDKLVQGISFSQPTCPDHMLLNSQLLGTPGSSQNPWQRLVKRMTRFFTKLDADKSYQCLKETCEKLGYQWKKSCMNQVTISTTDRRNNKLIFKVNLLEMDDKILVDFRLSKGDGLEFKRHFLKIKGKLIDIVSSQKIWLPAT
Chain of Serine/threonine-protein kinase PAK 4 (O96013 whole entry): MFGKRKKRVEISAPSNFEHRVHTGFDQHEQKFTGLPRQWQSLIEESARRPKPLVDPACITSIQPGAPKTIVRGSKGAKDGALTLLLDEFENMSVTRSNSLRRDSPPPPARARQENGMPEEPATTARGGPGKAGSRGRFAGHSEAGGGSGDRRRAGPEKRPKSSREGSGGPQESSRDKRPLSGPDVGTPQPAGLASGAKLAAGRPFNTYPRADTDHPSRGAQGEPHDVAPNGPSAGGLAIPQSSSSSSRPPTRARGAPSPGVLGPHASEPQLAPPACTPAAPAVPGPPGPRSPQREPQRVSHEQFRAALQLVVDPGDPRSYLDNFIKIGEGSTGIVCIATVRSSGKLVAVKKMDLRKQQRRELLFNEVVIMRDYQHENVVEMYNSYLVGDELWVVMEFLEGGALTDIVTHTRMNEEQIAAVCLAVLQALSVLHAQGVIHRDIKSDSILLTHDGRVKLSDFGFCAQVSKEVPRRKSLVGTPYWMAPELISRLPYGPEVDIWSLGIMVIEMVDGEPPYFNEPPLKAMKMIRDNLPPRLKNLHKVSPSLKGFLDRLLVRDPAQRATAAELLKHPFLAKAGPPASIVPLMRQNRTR
Chain of Aurora kinase B (Q96GD4 whole entry): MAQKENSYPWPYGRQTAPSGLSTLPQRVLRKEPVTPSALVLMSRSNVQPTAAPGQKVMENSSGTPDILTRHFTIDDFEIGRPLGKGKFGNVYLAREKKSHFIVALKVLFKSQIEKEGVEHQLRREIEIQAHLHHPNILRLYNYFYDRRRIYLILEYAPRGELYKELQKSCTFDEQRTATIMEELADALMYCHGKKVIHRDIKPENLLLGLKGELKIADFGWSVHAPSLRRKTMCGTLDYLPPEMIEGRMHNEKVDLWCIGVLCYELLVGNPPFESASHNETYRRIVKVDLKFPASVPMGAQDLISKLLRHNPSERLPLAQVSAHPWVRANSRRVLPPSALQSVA
Chain of RAF proto-oncogene serine/threonine-protein kinase (P04049 whole entry): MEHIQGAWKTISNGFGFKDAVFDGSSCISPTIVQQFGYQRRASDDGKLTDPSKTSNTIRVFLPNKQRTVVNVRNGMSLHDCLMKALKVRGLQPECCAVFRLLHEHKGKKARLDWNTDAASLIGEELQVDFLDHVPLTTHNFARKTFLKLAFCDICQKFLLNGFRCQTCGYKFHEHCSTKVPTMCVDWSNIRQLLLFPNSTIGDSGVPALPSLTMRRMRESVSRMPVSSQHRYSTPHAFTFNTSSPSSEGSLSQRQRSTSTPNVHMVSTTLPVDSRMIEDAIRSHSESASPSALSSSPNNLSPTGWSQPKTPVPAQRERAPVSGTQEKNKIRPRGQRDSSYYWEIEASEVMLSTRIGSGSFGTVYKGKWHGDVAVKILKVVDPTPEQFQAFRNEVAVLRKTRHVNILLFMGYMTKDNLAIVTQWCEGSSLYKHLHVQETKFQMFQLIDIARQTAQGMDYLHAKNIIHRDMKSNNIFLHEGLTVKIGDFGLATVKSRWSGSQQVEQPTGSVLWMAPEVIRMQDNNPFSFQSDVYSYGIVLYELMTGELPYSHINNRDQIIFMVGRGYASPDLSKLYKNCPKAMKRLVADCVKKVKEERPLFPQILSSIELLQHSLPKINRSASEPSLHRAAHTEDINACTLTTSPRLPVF
Chain of Serine/threonine-protein kinase pim-1 (P11309 whole entry): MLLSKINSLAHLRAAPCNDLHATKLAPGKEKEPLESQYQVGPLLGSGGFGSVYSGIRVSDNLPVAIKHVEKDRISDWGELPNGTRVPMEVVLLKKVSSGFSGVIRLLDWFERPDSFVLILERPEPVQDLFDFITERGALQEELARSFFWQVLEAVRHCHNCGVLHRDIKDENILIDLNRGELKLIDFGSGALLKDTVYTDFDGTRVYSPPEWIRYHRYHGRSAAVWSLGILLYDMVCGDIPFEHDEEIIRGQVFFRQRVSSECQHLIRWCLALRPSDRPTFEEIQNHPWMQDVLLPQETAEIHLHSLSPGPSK

O=C(Nc1ccc(Oc2ncnc3[nH]ncc23)cc1)Nc1ccc(Cl)c(C(F)(F)F)c1
AUC at 24 h [1]: 319 µg·h/mL
inhibition [2]: Active
IC50 [3]: 0.003 µM
IC50 [4]: 0.003 µM
Activity [5]: Active
Activity [6]: 5.16%
Activity [7]: 4.15%
Activity [8]: 17.8%
IC50 [9]: > 10 µM
IC50 [10]: > 10 µM
IC50 [11]: > 10 µM
IC50 [12]: > 10 µM
IC50 [13]: > 10 µM
IC50 [14]: > 10 µM
IC50 [15]: 8.23 µM
IC50 [16]: > 10 µM
IC50 [17]: > 10 µM
IC50 [18]: > 10 µM
IC50 [19]: > 10 µM
IC50 [20]: > 10 µM
IC50 [21]: 0.223 µM
IC50 [22]: 0.072 µM
Kd [23]: 0.0043 µM
IC50 [24]: 2.5 µM
